In the library only some 2.3% were active in any assay of this set; here they are far more common.
TRPC4 potent = positive allosteric modulators of TRPC4, primary screen, cell-based, mouse TRPC4beta, HEK293 mu-opioid, Fluo-4 calcium. AID 2227, 2009. DAMGO EC20, Fluo-4 Ca2+ flux; hits give high values. hit rate 0.42% among 310,000. Short transient receptor potential channel 4 (Mus musculus), Q9QUQ5. B-score at 10 µM;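 active = B-score of calcium response area above 5 SD of library B-scores, with initial fluorescence ratio within 5 SD of library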
TRPC4 act = activators of mouse TRPC4 channel, primary screen, Fluo4 calcium, HEK293 TRPC4beta/mu-opioid cells; Short transient receptor potential channel 4 (Mus musculus), Q9QUQ5; Fluo4 calcium fluorescence; hits give high values; B-score at 10 µM; hit rate 0.49% among 310,000; AID 2237, 2010;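 active = B-score above 5 SD of library B-scores, and initial fluorescence ratio not above library mean plus 5 SD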;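 note: positive B-score marks a calcium rise read as TRPC4 activation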
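Technique: kinetic Fluo4 calcium fluorescence; Test system: TRPC4beta and mu-opioid receptor HEK293 stable cells; Measure: B-scored integrated calcium fluorescence ratio; Benchmarks: low control buffer alone, high control maximal DAMGO; Schedule: 45 min room-temperature Fluo4 loading, 110 s read.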
TRPC6 activator = mouse TRPC6 channel activators, primary screen, cell-based, HEK293, membrane potential dye; Short transient receptor potential channel 6 (Mus musculus), Q61143; HEK293-TRPC6 membrane potential dye fluorescence; hits give high values; B-score at 10 µM; hit rate 0.13% among 310,000; AID 2550, 2010;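 active = B-score of the integrated fluorescence ratio above library mean plus 3 SD, and starting fluorescence ratio within library mean plus 5 SD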;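 note: higher score means more depolarization so channel activation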
TRPC4 block = inhibitors of mouse TRPC4 channel, primary screen, Fluo4 calcium, HEK293 TRPC4beta/mu-opioid cells; Short transient receptor potential channel 4 (Mus musculus), Q9QUQ5; DAMGO-evoked Fluo4 calcium flux; hits give low values; B-score at 10 µM; hit rate 0.39% among 300,000; AID 2247, 2010;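 active = B-score over 3 SD under the library average, no early fluorescence shift, positive overall ratio signal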
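Material: HEK293 cells with stable TRPC4beta plus mu-opioid receptor expression; probe or stimulus: DAMGO in two steps, submaximal then maximal; technique: Fluo4 calcium fluorescence by kinetic imaging, 5 s 1 Hz baseline; measure: integrated fluorescence ratio relative to baseline, converted to per-well B score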
TRPC6 inhibitor = mouse TRPC6 channel inhibitors, primary screen, cell-based, HEK293, membrane potential dye; AID 2553, 2010; B-score at 10 µM; hit rate 1.1% among 310,000; ACh-evoked depolarization; hits give low values;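 active = B-score under library mean minus 3 SD, initial fluorescence not abnormally high, positive integrated signal ratio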;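 note: B-score derived from integrated fluorescence ratio over the kinetic read; more negative B-score means stronger inhibition of depolarization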
A number is an active result; n = inactive.

SMILES	TRPC4 potent	TRPC4 act	TRPC6 activator	TRPC4 block	TRPC6 inhibitor
CC1CCN(C(=O)CCc2nnc3ccc(N4CCC5(CC4)OCCO5)nn23)CC1	n	n	n	n	n
NC1=NC2=C(CCCC2)C2(CCCCC2)S1	n	n	n	-6	n
COc1ccc(CN(C(=O)c2snc(C(N)=O)c2N)C(CC(C)C)C(=O)NC2CCCCC2)cc1 (stereo not given)	n	n	n	-7	n
O=C(Nc1cc(SCCO)cc([N+](=O)[O-])c1)c1ccc(Br)o1	n	n	n	-5	n
O=c1c(Cc2ccc(Cl)cc2Cl)c(O)ccn1CCCN1CCOCC1	n	n	n	n	n
Cc1[nH]c2ccccc2c1Cc1nnc(SCc2ccccc2)o1	n	n	n	n	n
CN1CCN(c2ccc(C(F)(F)F)cc2NC(=O)Nc2ccccc2)CC1	17	105	n	n	n
CCN1c2ccccc2-c2nc3ccccc3n2C1c1cccs1 (stereo not given)	n	n	n	n	n
Cc1ccc(C(=O)NC(=S)NNC(=O)COc2ccccc2C)cc1	n	54	n	n	n
O=C(Nc1ccc(Oc2ccccc2)nc1)C1CCN(Cc2ccccc2)CC1	n	n	n	-6	n
COc1ccc(Cl)cc1NC(=O)CNCC(c1ccccc1)N(C)C (stereo not given)	n	49	n	-7	n
CCC(C)[C@H](Nc1nc(-c2ccccc2)nc2c1oc1ccccc12)C(=O)O (stereo not given in full)	n	n	n	-6	n
CCCCSc1nc2sc3c(c2c(=O)n1-c1ccccc1)CCN(C)C3	n	n	n	n	n
Cc1nc2nc(-c3ccc(Cl)cc3)nn2c(C)c1Cl	n	n	n	n	n
CS(=O)(=O)N1CCN(c2ccccc2NC(=O)c2ccc(Cl)cc2)CC1	n	n	n	n	n
COCCn1c(SCC(=O)Nc2ccccc2OC)nc2c([nH]c3ccccc32)c1=O	n	n	n	-7	n
COc1ccc(S(=O)(=O)Nc2cccc(N(C)S(C)(=O)=O)c2)cc1Br	n	n	n	n	n
O=C(NCCc1ccccc1)C1CCC(CNS(=O)(=O)c2cccs2)CC1 (stereo not given)	n	n	n	n	n
CCS(=O)(=O)N1CCN(c2ccc([N+](=O)[O-])c(NC(C)c3ccccc3)c2)CC1 (stereo not given)	n	n	n	n	n
COc1cc(C2c3c(-c4ccccc4)n[nH]c3C(=O)N2c2ccccc2)ccc1O (stereo not given)	14	n	n	n	n
O=C(NCC1CCCO1)C1c2ccccc2C(=O)N1C1CCCCCCC1 (stereo not given)	n	n	n	n	n
OC1(c2ccc(Br)cc2)CN(c2ccccc2)C2=[N+]1CCS2 (stereo not given)	n	93	n	n	n
CC1=NC(C(F)(F)F)(C(F)(F)F)C2=C(CC(C)(C)CC2=O)N1Cc1ccco1	n	n	n	n	n
CC(OC(=O)CCCN=C1NS(=O)(=O)c2ccccc21)C(=O)Nc1ccccc1F (stereo not given)	n	n	n	n	n
CCOc1ccc(CCNC(=O)COC(=O)c2nc3nc(C)cc(C)n3n2)cc1OCC	n	n	n	n	n
SMILES	TRPC4 potent	TRPC4 act	TRPC6 activator	TRPC4 block	TRPC6 inhibitor
O=C(Nc1cc2c(oc1=O)CCCC2=O)c1ccc(Cl)cc1	n	n	n	n	n
CN1CCN(S(=O)(=O)c2ccc(NS(=O)(=O)c3ccccc3)cc2)CC1	n	n	n	n	n
CCC(NC(=O)OCc1ccccc1)C(=O)Oc1ccc2ccc(=O)oc2c1 (stereo not given)	n	n	n	n	n
Cc1ccccc1C(=O)NNC(=S)NC(=O)c1ccc(Cl)cc1Cl	n	249	n	n	n
COc1ccc(N2CC(C(=O)NCc3nnnn3-c3ccc(C)c(C)c3)CC2=O)cc1 (stereo not given)	n	n	n	n	n
Cc1cc(=O)c2cccc(Br)c2[nH]1	n	n	n	n	n
Fc1ccc(CNCCC(Cc2ccccc2)c2ccco2)cc1 (stereo not given)	n	n	n	n	n
CN(Cc1ccccc1)C(=O)c1oc(=O)c2ccccc2c1-c1ccccc1	16	n	n	n	n
Cc1ccc(Nc2c(-c3ccccc3)nc3cnccn23)cc1	n	n	n	n	n
COc1cccc(C(c2nnnn2CCc2ccccc2)N2CCN(c3ccccc3)CC2)c1OC (stereo not given)	n	n	n	n	n
Cc1nnc(C)c2c(C)n(C(C)c3ccccc3)c(C)c12 (stereo not given)	n	n	n	n	n
Cc1ccc2nc(N(CCCN(C)C)C(=O)c3sc4ccccc4c3Cl)sc2c1	10	n	n	n	n
CCCN(CCC)CCCNC(=O)CCNS(=O)(=O)c1ccc(Br)cc1	n	76	n	n	n
COC(CNC(=O)c1ccc2c(c1)ncn2-c1cccc(F)c1)OC	n	n	n	n	n
CCN(CC)CCCNc1nc2cc(OC)c(OC)cc2c2nc(-c3ccccc3)nn12	n	n	n	n	n
CCn1c(=O)cc(OCC(=O)NCCCN2CC(C)CC(C)C2)c2ccccc21 (stereo not given)	n	90	n	n	n
COc1cccc(C(c2nnnn2C(C)(C)C)N2CCN(C3CCCCC3)CC2)c1OC (stereo not given)	n	n	n	-6	n
COc1ccc(C(=O)NNC(=S)NC(=O)c2ccc(OC)cc2)cc1	n	78	n	n	n
Fc1ccc(-c2[nH]ncc2CN2CCN(c3ccc(F)cc3)CC2)cc1	12	n	n	n	n
CN(Cc1ccccc1)CC1CCCN(CCc2ccccc2F)C1 (stereo not given)	n	n	n	n	n
CCCc1nc2ccccc2n1CCOc1ccccc1	n	n	n	-6	n
Cc1ccc(OCCn2c(C)nc3ccccc32)cc1	n	n	n	-6	n
CC(C)NC(=O)CN(C(=O)CCC(=O)Nc1nccs1)c1ccc(C(C)C)cc1	n	n	n	n	n
O=C(c1cccc2ccccc12)N1CCC(N2CCN(c3ccccc3)CC2)CC1	n	n	n	n	n
CCOc1ccc(C(=O)c2cnc3ccccc3c2N2CCN(CC)CC2)cc1	n	n	n	-5	n
CCC(C)(C(=O)NC1CCCCC1)N(Cc1cccs1)C(=O)c1ccccn1 (stereo not given)	n	46	n	-7	n
O=C(Cn1nnc(-c2cccs2)n1)NCCc1ccccc1	n	n	n	n	n
